{"source": "paper PMC6126370", "about": "(Investigational new drugs, 2017)", "key": {"[1]": {"experiment": "Clinical pharmacokinetics of PU-H71 in plasma and urine", "format": "in vivo, human", "details": "for Urinary excretion: 1-h i.v. infusion", "procedure,_shortened": "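Patients with refractory solid tumors received the test compound (10–470 mg/m2) as a 1-h i.v. infusion. Heparinised blood was drawn on cycle 1 day 1 pre-infusion, 30 min after start, 5 min before end, and 1.5–24 h after start. Plasma was stored at −70 °C. Urine was collected every void on day 1. Plasma was acetonitrile-precipitated with deuterated internal standard and run on HPLC/MS against a control-plasma standard curve. Cmax/Tmax were taken by inspection and AUC by trapezoidal rule.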"}, "[2]": {"system": "patients with advanced solid tumors", "details": "human, in vivo"}, "refractory solid tumors": {"system": "refractory solid tumors", "experiment": "Clinical response by RECIST 1.1", "format": "in vivo, human", "procedure,_shortened": "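Adults (≥18 y) with solid tumors refractory to or lacking standard therapy received the test compound i.v. over 1 h on days 1 and 8 of 21-day cycles. Doses were 10–470 mg/m2/day, escalated by modified accelerated titration and then 3+3. Response was assessed by RECIST criteria in evaluable patients.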"}, "[3]": {"system": "human liver microsomal fractions", "experiment": "In vitro metabolism in liver microsomes or S9 fractions", "format": "in vitro ADME", "procedure,_shortened": "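Test compound at 1 and 10 μM was incubated with human liver microsomes or S9 fraction (0.5 mg protein/mL) with 1 mM NADPH and 3.3 mM […] in 100 mM phosphate, pH 7.4, at 37 °C with shaking. For O-methylation, 0.1 mM S-adenosyl methionine was added. Aliquots were processed like plasma and analysed by LC/MS.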"}, "[4]": {"system": "Bcl-6-dependent diffuse large B-cell lymphoma (DLBCL), hepatocellular carcinoma (HCC), and breast cancer cell lines", "details": "preclinical studies, through induction of apoptosis; cited from earlier work"}, "[5]": {"system": "mouse xenografts of triple negative breast cancer, lymphoma, myeloma, pancreatic, and hepatocellular carcinoma", "details": "preclinical mouse xenografts; cited from earlier work"}, "[6]": {"experiment": "PU-H71 metabolites in patient plasma", "format": "in vivo, human", "details": "aliquot of patient plasma, Fig. 5a"}, "[7]": {"details": "14 patients evaluable of 17 enrolled"}}}
{"smiles": "CC(C)NCCCn1c(Sc2cc3c(cc2I)OCO3)nc2c(N)ncnc21", "note": "[PU-H71, 6-amino-8-[(6-iodo-1,3-benzodioxol-5-yl)thio]-N-(1-methylethyl)-9H–purine-9-propanamine]", "values": [{"measurement": "dependency of T1/2 to dose level", "setting": "[1]; 10 to 470 mg/m^2", "result": "no dependency to dose level"}, {"measurement": "fraction of total AUC (± SD) during the infusion", "setting": "[1]; all dose levels", "result": "19.6% ± 11.3%"}, {"measurement": "Urinary excretion", "setting": "[1]; dose level 1 (10 mg/m^2), day 1, 1 patient", "result": 5.5, "unit": "%"}, {"measurement": "Urinary excretion", "setting": "[1]; dose level 4 (60 mg/m^2), day 1, 1 patient", "result": 8.8, "unit": "%"}, {"measurement": "Urinary excretion", "setting": "[1]; dose level 5 (80 mg/m^2), day 1, mean ± SD of 2 patients", "result": "6.7 ± 1.3", "unit": "%"}, {"measurement": "Urinary excretion", "setting": "[1]; dose level 6 (110 mg/m^2), day 1, mean ± SD of 3 patients", "result": "6.7 ±4.6", "unit": "%"}, {"measurement": "Urinary excretion", "setting": "[1]; dose level 7 (150 mg/m^2), day 1, 1 patient", "result": 8.1, "unit": "%"}, {"measurement": "Urinary excretion", "setting": "[1]; dose level 8 (200 mg/m^2), day 1, mean ± SD of 2 patients", "result": "6.0 ± 4.2", "unit": "%"}, {"measurement": "Urinary excretion", "setting": "[1]; dose level 9 (266 mg/m^2), day 1, 1 patient", "result": 5.4, "unit": "%"}, {"measurement": "Urinary excretion", "setting": "[1]; dose level 10 (354 mg/m^2), day 1, mean ± SD of 3 patients", "result": "8.6 ± 4.6", "unit": "%"}, {"measurement": "Urinary excretion", "setting": "[1]; dose level 11 (470 mg/m^2), day 1, 1 patient", "result": 5.7, "unit": "%"}, {"measurement": "Tmax", "setting": "[1]; human, plasma, intravenous", "result": "≤ 1", "unit": "h"}, {"measurement": "half-life", "setting": "[1]; human, plasma, intravenous", "result": "2.7 to 19.8", "unit": "h"}, {"measurement": "half-life", "setting": "[1]; human, plasma, iv", "result": "8.4 ± 3.6", "unit": "h"}, {"measurement": "AUC(0-inf)", "setting": "[1]; human, plasma, iv, 10 mg/m^2", "result": 0.517, "unit": "µM·h"}, {"measurement": "AUC(0-t)", "setting": "[1]; human, plasma, iv, 10 mg/m^2", "result": 0.45, "unit": "µM·h"}, {"measurement": "Cmax", "setting": "[1]; human, plasma, iv, 10 mg/m^2", "result": 0.2, "unit": "µM"}, {"measurement": "clearance", "setting": "[1]; human, plasma, iv, 10 mg/m^2", "result": 17.2, "unit": "mL/min/kg"}, {"measurement": "half-life", "setting": "[1]; human, plasma, iv, 10 mg/m^2", "result": 2.7, "unit": "h"}, {"measurement": "AUC(0-inf)", "setting": "[1]; human, plasma, iv, 20 mg/m^2", "result": 1.67, "unit": "µM·h"}, {"measurement": "AUC(0-t)", "setting": "[1]; human, plasma, iv, 20 mg/m^2", "result": 1.23, "unit": "µM·h"}, {"measurement": "Cmax", "setting": "[1]; human, plasma, iv, 20 mg/m^2", "result": 0.3, "unit": "µM"}, {"measurement": "clearance", "setting": "[1]; human, plasma, iv, 20 mg/m^2", "result": 10.5, "unit": "mL/min/kg"}, {"measurement": "half-life", "setting": "[1]; human, plasma, iv, 20 mg/m^2", "result": 10.5, "unit": "h"}, {"measurement": "half-life", "setting": "[1]; human, plasma, iv, 40 mg/m^2", "result": 9.2, "unit": "h"}, {"measurement": "AUC(0-inf)", "setting": "[1]; human, plasma, iv, 60 mg/m^2", "result": 5.02, "unit": "µM·h"}, {"measurement": "AUC(0-t)", "setting": "[1]; human, plasma, iv, 60 mg/m^2", "result": 4.55, "unit": "µM·h"}, {"measurement": "Cmax", "setting": "[1]; human, plasma, iv, 60 mg/m^2", "result": 1.3, "unit": "µM"}, {"measurement": "clearance", "setting": "[1]; human, plasma, iv, 60 mg/m^2", "result": 10.5, "unit": "mL/min/kg"}, {"measurement": "half-life", "setting": "[1]; human, plasma, iv, 60 mg/m^2", "result": 6.1, "unit": "h"}, {"measurement": "AUC(0-inf)", "setting": "[1]; human, plasma, iv, 80 mg/m^2", "result": 16.8, "unit": "µM·h"}, {"measurement": "AUC(0-t)", "setting": "[1]; human, plasma, iv, 80 mg/m^2", "result": 15, "unit": "µM·h"}, {"measurement": "Cmax", "setting": "[1]; human, plasma, iv, 80 mg/m^2", "result": "5.7 ± 0.1", "unit": "µM"}, {"measurement": "clearance", "setting": "[1]; human, plasma, iv, 80 mg/m^2", "result": 4.17, "unit": "mL/min/kg"}, {"measurement": "half-life", "setting": "[1]; human, plasma, iv, 80 mg/m^2", "result": "6.7 ± 0.1", "unit": "h"}, {"measurement": "AUC(0-inf)", "setting": "[1]; human, plasma, iv, 110 mg/m^2", "result": 22.9, "unit": "µM·h"}, {"measurement": "AUC(0-t)", "setting": "[1]; human, plasma, iv, 110 mg/m^2", "result": 19.8, "unit": "µM·h"}, {"measurement": "Cmax", "setting": "[1]; human, plasma, iv, 110 mg/m^2", "result": "7.3 ± 2.4", "unit": "µM"}, {"measurement": "clearance", "setting": "[1]; human, plasma, iv, 110 mg/m^2", "result": 4.67, "unit": "mL/min/kg"}, {"measurement": "half-life", "setting": "[1]; human, plasma, iv, 110 mg/m^2", "result": "7.6 ± 0.2", "unit": "h"}, {"measurement": "AUC(0-inf)", "setting": "[1]; human, plasma, iv, 150 mg/m^2", "result": 29.5, "unit": "µM·h"}, {"measurement": "AUC(0-t)", "setting": "[1]; human, plasma, iv, 150 mg/m^2", "result": 25.6, "unit": "µM·h"}, {"measurement": "Cmax", "setting": "[1]; human, plasma, iv, 150 mg/m^2", "result": 8.7, "unit": "µM"}, {"measurement": "clearance", "setting": "[1]; human, plasma, iv, 150 mg/m^2", "result": 4.5, "unit": "mL/min/kg"}, {"measurement": "half-life", "setting": "[1]; human, plasma, iv, 150 mg/m^2", "result": 7.2, "unit": "h"}, {"measurement": "AUC(0-inf)", "setting": "[1]; human, plasma, iv, 200 mg/m^2", "result": 41.3, "unit": "µM·h"}, {"measurement": "AUC(0-t)", "setting": "[1]; human, plasma, iv, 200 mg/m^2", "result": 34.8, "unit": "µM·h"}, {"measurement": "Cmax", "setting": "[1]; human, plasma, iv, 200 mg/m^2", "result": "8 ± 4.5", "unit": "µM"}, {"measurement": "clearance", "setting": "[1]; human, plasma, iv, 200 mg/m^2", "result": 4.33, "unit": "mL/min/kg"}, {"measurement": "half-life", "setting": "[1]; human, plasma, iv, 200 mg/m^2", "result": "7.1 ± 0.5", "unit": "h"}, {"measurement": "AUC(0-inf)", "setting": "[1]; human, plasma, iv, 266 mg/m^2", "result": 90.8, "unit": "µM·h"}, {"measurement": "AUC(0-t)", "setting": "[1]; human, plasma, iv, 266 mg/m^2", "result": 59.9, "unit": "µM·h"}, {"measurement": "Cmax", "setting": "[1]; human, plasma, iv, 266 mg/m^2", "result": 7.8, "unit": "µM"}, {"measurement": "clearance", "setting": "[1]; human, plasma, iv, 266 mg/m^2", "result": 2.5, "unit": "mL/min/kg"}, {"measurement": "half-life", "setting": "[1]; human, plasma, iv, 266 mg/m^2", "result": 10.2, "unit": "h"}, {"measurement": "AUC(0-inf)", "setting": "[1]; human, plasma, iv, 354 mg/m^2", "result": 180, "unit": "µM·h"}, {"measurement": "AUC(0-t)", "setting": "[1]; human, plasma, iv, 354 mg/m^2", "result": 114, "unit": "µM·h"}, {"measurement": "Cmax", "setting": "[1]; human, plasma, iv, 354 mg/m^2", "result": "17.3 ± 8.5", "unit": "µM"}, {"measurement": "clearance", "setting": "[1]; human, plasma, iv, 354 mg/m^2", "result": 2.17, "unit": "mL/min/kg"}, {"measurement": "half-life", "setting": "[1]; human, plasma, iv, 354 mg/m^2", "result": "11.5 ± 7.3", "unit": "h"}, {"measurement": "AUC(0-inf)", "setting": "[1]; human, plasma, iv, 470 mg/m^2", "result": 203, "unit": "µM·h"}, {"measurement": "AUC(0-t)", "setting": "[1]; human, plasma, iv, 470 mg/m^2", "result": 143, "unit": "µM·h"}, {"measurement": "Cmax", "setting": "[1]; human, plasma, iv, 470 mg/m^2", "result": 33.7, "unit": "µM"}, {"measurement": "clearance", "setting": "[1]; human, plasma, iv, 470 mg/m^2", "result": 2, "unit": "mL/min/kg"}, {"measurement": "half-life", "setting": "[1]; human, plasma, iv, 470 mg/m^2", "result": 10.8, "unit": "h"}, {"measurement": "given dose (± SD) recovered as free drug in urine", "setting": "[1]; total urine collected in 24 h, average for all dose levels", "result": "6.7 ± 3.0", "unit": "%"}, {"measurement": "dose level of first grade ≥ 2 toxicity", "setting": "[2]", "result": "DL 6"}, {"measurement": "progressive disease within the first 2 cycles", "setting": "refractory solid tumors; 14 evaluable patients", "result": "Eight of the evaluable patients progressed early"}, {"measurement": "patients with best response of stable disease", "setting": "refractory solid tumors; [7]", "result": 35, "unit": "%"}, {"measurement": "patients with best response of stable disease for >2 cycles (number)", "setting": "refractory solid tumors; [7]", "result": 6}, {"measurement": "phase 1 reactions", "setting": "[3]; NADPH, 37 °C", "result": "S-oxidation, N-dealkylation, de-iodination, and O-demethylation"}, {"measurement": "most active phase 1 reaction", "setting": "[3]; forms catechol 501", "result": "O-demethylation"}, {"measurement": "cytotoxicity", "setting": "[4]", "result": "high cytotoxicity"}, {"measurement": "growth inhibitory effects in xenografts", "setting": "[5]", "result": "potent and lasting growth inhibitory effects"}]}
{"smiles": "NCCCn1c(Sc2cc3c(cc2I)OCO3)nc2c(N)ncnc21", "note": "[compound 471, de-isopropyl PU-H71]", "values": [{"measurement": "peak in representative ion mass tracing", "setting": "[6]", "result": "observed"}]}
